From article PMC7210785 (Cancer cell, 2019)

Target: T1, RNF2 (Homo sapiens, UniProt Q99496)
T1 sequence (Q99496 2-336): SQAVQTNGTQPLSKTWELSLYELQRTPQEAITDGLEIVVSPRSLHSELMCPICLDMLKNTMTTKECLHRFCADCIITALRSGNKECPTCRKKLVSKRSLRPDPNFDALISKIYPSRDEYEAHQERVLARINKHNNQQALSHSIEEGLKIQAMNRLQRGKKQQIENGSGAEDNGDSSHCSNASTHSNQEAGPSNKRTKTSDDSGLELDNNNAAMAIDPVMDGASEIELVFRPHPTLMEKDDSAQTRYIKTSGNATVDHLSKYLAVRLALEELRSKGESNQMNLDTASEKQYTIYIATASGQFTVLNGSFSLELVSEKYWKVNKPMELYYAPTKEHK
Format: cell-based
Summary of the method: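 RNF2-PRC1 complex immunoprecipitated from PC3 cells, washed, then preincubated with test compound for 30 min at 4 °C. Products run on SDS-PAGE and immunoblotted with anti-H2A. In cells, histones acid-extracted (0.4N H2SO4) from nuclear extracts and probed for H2A/H2AUb.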

Substance: GW-516 [compound 4]
- IC50: ~470 nM
